# Experimental data gathered from unrelated publications.
# Each line is one published result; the experiments were not run side by side.
# CDK4: Cyclin-dependent kinase 4 (CDK4, Homo sapiens, UniProt P11802)
# CDK4 with cyclin D3: Cyclin-dependent kinase 4, with cyclin D3 (CDK4, Homo sapiens, UniProt P11802)
# CDK4 with cyclin D1: Cyclin-dependent kinase 4, with cyclin D1 (CDK4, Homo sapiens, UniProt P11802)
SMILES,target,test,conditions,endpoint,value
CCOC(=O)[C@H]1Cc2c(cc([N+](=O)[O-])cc2[N+](=O)[O-])[C@H](O)[C@]12C(=O)Nc1ccc([N+](=O)[O-])cc12,CDK4,"cell-free assay, inhibitor, TR-FRET",1 µM,inhibition,37.9%
N#CC1(c2ccccn2)CCN(Cc2cc(C(=O)O)c(=O)n3ccccc23)CC1,CDK4 with cyclin D3,"cell-free assay, competition with immobilised ligand",1 µM,remaining binding,82%
CC(C)(C)c1cc(C=C(C#N)C#N)cc(Br)c1O,CDK4 with cyclin D1,"enzyme activity, inhibitor",0.5 µM,remaining activity,115%
CCOC(=O)[C@H]1Cc2c(cc([N+](=O)[O-])cc2[N+](=O)[O-])[C@H](O)[C@]12C(=O)Nc1cccc(Br)c12,CDK4,"cell-free assay, inhibitor, TR-FRET",1 µM,inhibition,29.4%
Nc1ncc(-c2nc(N3CCOCC3)nc(N3CCOCC3)n2)c(C(F)F)n1,CDK4 with cyclin D3,"binding, competition with immobilised ligand",10 µM,remaining binding,87%
Cn1cncc1[C@](O)(COc1ccc(C#N)cc1-c1ccc(OC(F)(F)F)cc1)c1ccc(C#N)cc1,CDK4 with cyclin D1,"cell-free assay, competition with immobilised ligand",1 µM,remaining binding,100%
O=c1[nH]c2ccccc2n1C1CCN(Cc2ccc(-c3[nH]c4cc5ncnc5cc4nc3-c3ccccc3)cc2)CC1,CDK4 with cyclin D3,cell-free assay,0.5 µM,remaining signal,99.7%
Cc1nn(C)cc1-c1nc2c(N3CCN(Cc4ccc(Cl)cc4)CC3)c(Cl)cnc2[nH]1,CDK4 with cyclin D3,"binding, competition with immobilised ligand",1 µM,remaining binding,74%
